Results: ChEMBL document CHEMBL1132544, “Synthesis and biological evaluation of novel prodrugs of anthracyclines for selective activation by the tumor-associated protease plasmin” (1999)
Values after ≈ are worked out from the molar mass of the structure shown.

Legend:
Assay type in all cases: functional
EVSA-T = test: Cytotoxicity against EVSA-T tumor cell line; conditions: Homo sapiens, read-out: ID50 (the source's name)
Summary of the method: (§1)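 Seven human tumour lines, continuous exposure to (pro)drug for 5 days, antiproliferative effect read by microculture sulforhodamine B (SRB) assay. ID50 = concentration giving 50% inhibition of cell growth relative to untreated control cultures, in ng/mL.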

[1] = Cytotoxicity against M19 tumor cell line; conditions: Homo sapiens; read-out: ID50 (the source's name); summary of the method: as §1
A498 = test: Cytotoxicity against A 498 tumor cell line; conditions: Homo sapiens, read-out: ID50 (the source's name); summary of the method: as §1
MCF7 = test: Cytotoxicity against MCF-7 tumor cell line; conditions: Homo sapiens, read-out: ID50 (the source's name); summary of the method: as §1
NCI-H226 = test: Cytotoxicity against H 226 tumor cell line; conditions: Homo sapiens, read-out: ID50 (the source's name); summary of the method: as §1
IGROV-1 = test: Cytotoxicity against IGROV tumor cell line; conditions: Homo sapiens, read-out: ID50 (the source's name); summary of the method: as §1
WiDr = test: Cytotoxicity against WIDR tumor cell line; conditions: Homo sapiens, read-out: ID50 (the source's name); summary of the method: as §1

Structure (SMILES)	IC50 (EVSA-T) [µg/mL]	IC50 [1] [µg/mL]	IC50 (A498) [µg/mL]	IC50 (MCF7) [µg/mL]	IC50 (NCI-H226) [µg/mL]	IC50 (IGROV-1) [µg/mL]	IC50 (WiDr) [µg/mL]
COc1cccc2c1C(=O)c1c(O)c3c(c(O)c1C2=O)C[C@@](O)(C(=O)CO)C[C@@H]3OC1CC(NC(=O)OCc2ccc(NC(=O)[C@H](CCCCN)NC(=O)[C@H](Cc3ccccc3)NC(=O)[C@@H](C)N)cc2)C(O)C(C)O1.Cl.Cl (stereo partly drawn)	0.141	0.437	0.473	0.176	0.896	0.59	0.413
COc1cccc2c1C(=O)c1c(O)c3c(c(O)c1C2=O)C[C@@](O)(C(C)=O)C[C@@H]3OC1CC(NC(=O)OCc2ccc(NC(=O)[C@H](CCCCN)NC(=O)[C@H](Cc3ccccc3)NC(=O)[C@@H](C)N)cc2)C(O)C(C)O1.Cl.Cl (stereo partly drawn)	1.2	1.58	1.16	1.21	1.7	0.225	2.15
COc1cccc2c1C(=O)c1c(O)c3c(c(O)c1C2=O)C[C@@](O)(C(C)=O)C[C@@H]3O[C@H]1C[C@H](N)[C@H](O)[C@H](C)O1 [DAUNORUBICIN]	0.048 (≈ 0.091 µM)	0.309 (≈ 0.586 µM)	0.487 (≈ 0.923 µM)	0.329 (≈ 0.624 µM)	0.243 (≈ 0.461 µM)	0.113 (≈ 0.214 µM)	0.038 (≈ 0.072 µM)
COc1cccc2c1C(=O)c1c(O)c3c(c(O)c1C2=O)C[C@@](O)(C(=O)CO)C[C@@H]3O[C@H]1C[C@H](N)[C@H](O)[C@H](C)O1 [DOXORUBICIN]	0.008 (≈ 0.0147 µM)	0.016 (≈ 0.0294 µM)	0.09 (≈ 0.166 µM)	0.01 (≈ 0.0184 µM)	0.199 (≈ 0.366 µM)	0.06 (≈ 0.11 µM)	0.011 (≈ 0.0202 µM)
